SDO1 yeast rescue: restores growth of sdo1-depleted yeast. S. cerevisiae sdo1-depleted JHY4D growth rescue, OD600 30 h; stronger effect = higher value; pdr5 snq2 efflux-pump mutant strain. 140,000 tested, 0.21% active. z-score at 10 µM;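 active means z-score above 3 at both the 24 hr and the 30 hr optical density reads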;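 further: z-score against mean and SD of all compound wells on the same plate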
HCT116 bCat-KO: beta-catenin-lacking colon tumor cell growth suppression; HCT116 beta-catenin knockout viability, CellTiter-Glo, 60 h; stronger effect = lower value; viability, % at 10 µM; 140,000 tested, 1.5% active; AID 818;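 active means viability at or under a set limit, the compound median less 4 SD, cut at about 6% in these data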;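 further: 0% = Hyamine 1622 control at 20 µM and 100% = untreated cell control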
Dynein cargo inh: blocks dynein driven cargo transport along microtubules; 3617.4 mouse cells, GR-EGFP nuclear translocation imaging; test concentration mostly 20 µM; stimulated with dexamethasone, 1 µM; stronger effect = lower value; z-score, hits read low; 220,000 tested, 0.47% active; AID 1381;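 active means plate z-score of nuclear minus cytoplasmic receptor signal below a set negative limit, without overly bright fluorescence or cell loss, cut at about -3.5 in these data, passing the limit was not always enough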;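 further: z-score of nuclear minus cytoplasmic ring GR-EGFP intensity difference per well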
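Buffer or medium: Induction medium lacking tetracycline, stripped serum | Also added: Dexamethasone agonist, 1.0 µM final, for 30 min | Timing: 48 h induction, 1 h compound, 30 min dex at 37 °C | Detection: Formaldehyde fixation, Hoechst nuclear stain, 10x automated fluorescence imaging | Measure: Nuclear versus cytoplasmic GR-EGFP signal, averaged per well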
Autophagy mod: alters autophagy in cells. calls only at 10 µM (by protocol). 190,000 tested, 0.98% active. MEF GFP-LC3 puncta imaging; test concentration mostly 10 µM;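 active means percentage of spot-positive cells more than 3 SD above its plate mean, without a fluorescence outlier flag or 80% toxicity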;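 further: spot-positive cell cutoff set from DMSO-treated cells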
HCT116 PTEN-null: suppresses growth of cells with PTEN deletion. 140,000 tested, 1.2% active. AID 827. HCT116 PTEN-null viability, CellTiter-Glo, 60 h; stronger effect = lower value. viability, % at 10 µM;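 active means viability at or below a set limit, 4 SD under the median of all tested compounds, cut at about 3.7% in these data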;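 further: PTEN knockout HCT116 line with beta catenin targeted HCT116 as companion control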
* hit, by the source's call; i = inactive; u = inconclusive; x = not tested or not shown; + = active, no number. Shown are actives, neighbours in structure and some others; about 2.2% of the full set was active somewhere.

SMILES	SDO1 yeast rescue	HCT116 bCat-KO	Dynein cargo inh	Autophagy mod	HCT116 PTEN-null
O=C(CCCc1nc(-c2ccccc2Cl)no1)NC1CCCCC1	-0.64	109.4	0.175	+	104.6
O=C(O)c1cc(-c2ccccn2)n[nH]1	0.26	102.9	0.481	i	95.7
COc1cc(-c2nc(-c3ccc(NC(=O)c4ccc5c(c4)OCO5)cc3)no2)cc(OC)c1OC	-0.98	87.3	-0.103	+	88.3
Cc1[nH]c2ccccc2c1/C=N/NC(=O)C1CC1(c1ccccc1)c1ccccc1 (centres undefined)	-0.49	2.7*	-0.932	i	3.4*
COc1ccc(C(c2sc3nc(C)nn3c2O)N2CCC3(CC2)OCCO3)cc1 (centres undefined)	0.62	97.0	0.479	i	95.4
CCOC(=O)c1c(NC(=O)c2nn(CC)cc2Br)sc2c1CCCCC2	-0.75	82.8	0.445	i	72.8
CN1CCN(CCCNC(=O)c2cc3c(-c4ccc(Cl)cc4)nn(C)c3s2)CC1	-0.19	1.5*	-0.816	+	1.7*
N=C1C(c2nc3ccccc3c(=O)[nH]2)=C(O)CN1c1ccccc1	0.57	37.6	0.467	i	33.1
CCSc1ncc(/C=N/Nc2ccc([N+](=O)[O-])cc2)n1C	-0.89	78.2	-0.941	+	65.5
CC(CC(=O)O)CC(=O)Nc1ccc(Br)cc1 (centres undefined)	x	x	0.98	x	x
Cc1ccc(C(=O)N[C@@H](C)CN2C3=NC[C@H](C(C)C)N3C[C@H]2Cc2ccc(O)cc2)cc1Br	x	x	-0.82	+	x
CCOC(=O)c1cc(-c2ccccc2)sc1NC(=S)Nc1cc(C)ccn1	0.95	89.5	3.02	+	82.4
CCOc1ccc(NC(=O)CC2C(=O)N(c3ccccc3)C(=O)N2Cc2ccco2)cc1 (centres undefined)	x	x	0.0656	i	x
O=C(Nc1nnc(C2CC2)s1)c1cc([N+](=O)[O-])ccc1N1CCCCC1	-0.65	79.9	0.751	i	74.3
C/C(=C\C(=O)c1ccc(Cl)cc1)Nc1ccc(N2CCOCC2)cc1	0.8	95.1	-0.466	+	91.0
COCCNC(=S)N/N=C(\C)c1ccccc1O	-0.21	4.2*	-0.983	i	8.2
O=C(/C=C/c1ccc2c(c1)OCO2)Nc1nc2ccccc2s1	-0.85	24.5	0.924	i	19.4
COc1cccc(NC(=O)c2ccc(-c3ccc([N+](=O)[O-])cc3)o2)c1	x	x	-0.08	i	x
O=C(/C=C/c1ccc(N2CCC(c3ccccc3)=N2)cc1)c1ccccc1	x	x	-5.73*	u	x
CCOc1ccc(N=C(NN)c2ccc3ccccc3n2)cc1	-0.09	59.4	0.191	i	56.9
Nc1nc2ccccc2n1/N=C/c1ccc([N+](=O)[O-])s1	-0.97	3.5*	-1.57	i	2.6*
COc1ccc(-n2c(C)nc3sc4c(c3c2=O)CCC4)cc1	x	x	-0.318	i	x
COC(=O)c1cc(NC(=O)c2ccc(Cn3cc(Cl)cn3)o2)cc(C(=O)OC)c1	-1.27	71.3	-0.639	i	84.7
CC(C)c1nnc(NC(=O)c2ccc3c(c2)OCO3)s1	x	x	-0.357	i	x
O=[N+]([O-])c1ccc(N2CCN(S(=O)(=O)c3ccc(Cl)cc3)CC2)cc1NCC1CCCO1 (centres undefined)	0.06	85.1	-0.0874	+	82.4
SMILES	SDO1 yeast rescue	HCT116 bCat-KO	Dynein cargo inh	Autophagy mod	HCT116 PTEN-null
Cc1ccc(N2CC(O)=C(c3nc4ccccc4c(=O)[nH]3)C2=N)cc1C	x	x	1.62	+	x
O=C(c1ccc(Cl)cc1)C1CCN(C(=O)C2CC2)CC1	-0.81	88.7	0.725	i	92.8
CCSc1ncc(/C=N/Nc2ccccc2)n1C	-1.88	88.7	-0.839	i	80.7
CCOC(=O)C1CCN(C(=O)c2c(C)oc3c2C(=O)c2ccccc2C3=O)CC1	-1.12	1.1*	-0.0778	i	0.7*
C/C(=N\NC(=O)C1COc2ccccc2O1)c1ccc(C)o1 (centres undefined)	0.39	102.5	-0.686	i	110.9
CCOC(=O)c1ccc(NC(=O)CN2C(=O)C3C4C=CC(C4)C3C2=O)cc1 (centres undefined)	2.28	107.2	-1.79	i	108.2
O=C(N/N=C\c1cn(-c2ccccc2)nc1-c1ccccc1)c1ccc(Br)o1	-0.76	7.1	-0.246	i	6.6
